CRFBP-R2 block = CRF-BP/CRF-R2 complex antagonism; HEK293 CRF-R2/CRF-BP, CRF-induced calcium fluorescence; inhibition, % at 11.8 µM; actives 0.59% (n = 350,000);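 active = inhibition of the ligand-induced calcium signal above about 50% at the single tested concentration, limit read from the data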
CendR NRP1 mod = modulators of CendR peptide binding to human neuropilin-1; inhibition, % at 25 µM; AID 602438; actives 0.85% (n = 360,000); O14786; FAM-RPARPAR peptide binding to NRP-1, fluorescence polarization;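 active = inhibition or corrected inhibition above about 18%, plus a signal ratio from 0.5 to 1.5, limit read from the data, passing the limit was not always enough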
DDE Tn6 FP inh = DD(E)-Tn6 binding inhibition, primary FP screen; P02675; Fibrin DD(E) TRITC-Tn6 fluorescence polarization displacement; inhibition, % at 8.3 µM; actives 0.21% (n = 370,000); AID 720509;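 active = inhibition above a per-campaign cutoff: mean of compounds within control limits plus 3 SD, cut at about 15% in these data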;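 note: 0% = median of all compound wells on the plate and 100% = blocking peptide control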
Target sequence (P02675 whole entry, looked up): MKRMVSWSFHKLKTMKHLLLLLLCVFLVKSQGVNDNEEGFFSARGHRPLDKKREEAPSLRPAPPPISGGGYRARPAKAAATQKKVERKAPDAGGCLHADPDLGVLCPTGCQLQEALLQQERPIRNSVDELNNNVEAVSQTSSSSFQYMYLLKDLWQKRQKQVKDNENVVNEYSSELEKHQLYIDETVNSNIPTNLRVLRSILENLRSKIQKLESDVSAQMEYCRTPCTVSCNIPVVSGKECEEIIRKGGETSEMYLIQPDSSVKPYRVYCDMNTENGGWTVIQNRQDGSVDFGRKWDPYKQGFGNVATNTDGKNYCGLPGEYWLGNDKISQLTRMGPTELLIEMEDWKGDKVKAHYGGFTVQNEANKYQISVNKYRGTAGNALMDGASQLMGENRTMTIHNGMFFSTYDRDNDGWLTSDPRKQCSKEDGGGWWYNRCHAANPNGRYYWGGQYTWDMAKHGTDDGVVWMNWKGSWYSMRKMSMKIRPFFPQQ
Tn7 DDE FP = DD(E)-Tn7 binding inhibition, primary FP screen; P02675; FP displacement of FITC-Tn7 peptide from fibrin DD(E); 0% = median of compound wells per plate; inhibition, % at 8.3 µM; actives 0.13% (n = 370,000);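 active = inhibition above the mean of compounds falling within the control limits plus 3 SD of them, cut at about 14% in these data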;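 note: 0% = plate median of compound wells and 100% = 10 µM Aha-Tn7 peptide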
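Measure: % inhibition scaled between sample-field median and high-control FP; Test system: human fibrin DD(E); Quantity: 2 µM final DD(E) protein; Doses: one dose, 8.3 µM nominal; Schedule: compound with protein 10 min, then 3 h after probe, room temperature; Detection: fluorescence polarization; Medium: Tris buffer with calcium and detergent, pH 7.8.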
proKLK7 act = proKLK7 (human) activation, primary screen. purified proKLK7, EDANS-DABCYL substrate fluorescence; 100% is mature enzyme control, 0% vehicle. activation, % at 7 µM. actives 0.9% (n = 370,000). AID 652039;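 active = activation above the mean of all tested compounds plus 3 SD, computed per campaign excluding outliers beyond control limits, cut at about 13% in these data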
CRFBP-R2 agonist = agonists of human CRF-binding protein/CRF-R2 receptor complex; actives 0.46% (n = 350,000); HEK293 CRF-R2/CRF-BP, calcium dye fluorescence (FLIPR); percent of saturating CRF peptide response; activation, % at 13.2 µM;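 active = activation of at least 50%, plus an integration ratio under a set limit after plate pattern correction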;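 note: plate controls were neutral control wells without compound for no effect and CRF at EC100 for full effect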
The depositor's hits bear a star; · = no result shown. Most compounds without a hit are left out; they make up all but 2.9% or so of the library.

SMILES | CRFBP-R2 block | CendR NRP1 mod | DDE Tn6 FP inh | Tn7 DDE FP | proKLK7 act | CRFBP-R2 agonist
NS(=O)(=O)c1ccc(NCCCn2ccnc2)c([N+](=O)[O-])c1 | 4 | -2 | -5 | 3 | 0 | -1
CCOC(=O)CC[C@@]1(C(=O)OCC)C[C@@H](CC(=O)NCc2ccc(OC)c(OC)c2)C(=O)N2CCCC=C21 | · | · | 0 | 2 | 0 | ·
COc1ccccc1N1CCN(c2ncc(C(=O)N3CCN(c4cccc(Cl)c4)CC3)c3ccccc23)CC1 | -290 | -7 | 6 | 6 | 1 | 115*
O=C(N1CCCCCC1)N1CCN(C(=O)N2CCCCC2)CC1 | -10 | 28* | 0 | 0 | -1 | 0
COCCn1c(SCC(=O)Nc2ccccc2OC)nc2c(oc3ccccc32)c1=O | -2 | 8 | 2 | 0 | -1 | 2
CC(=O)NS(=O)(=O)c1ccc(NC(=O)C(C)NS(=O)(=O)/C=C/c2ccccc2)cc1 (stereo not drawn) | -7 | 20* | 0 | -3 | -1 | 0
CC1(C)CC(=O)C(=Cc2cn(CCC#N)nc2-c2ccc(Cl)cc2)C(=O)C1 | -7 | -13 | 2 | 0 | 0 | -2
C/C(=N\NC(=O)c1cc(-c2cccs2)nc2ccccc12)c1ccccn1 | -24 | 30* | 0 | -5 | -8 | 1
COc1ccccc1N1CCN(C2CCCN(C(=O)c3cc(C4CC4)on3)C2)CC1 (stereo not drawn) | 51* | 3 | 3 | -5 | 0 | -3
COc1ccc(OC)c(NC(=O)c2[nH]c(C)c(C(C)=O)c2C)c1 | 77* | -9 | 6 | 1 | 1 | -3
O=P(c1ccccc1)(c1ccccc1)c1cc(S(=O)(=O)O)ccc1O | -73 | -6 | 4 | 1 | 0 | 115*
CCN(CC)C(=O)c1[nH]cnc1C(=O)Nc1cccc(C)c1 | 4 | 27* | -1 | 5 | 1 | -1
CCOc1cccc(-c2nnc3n2N=C(c2ccc(OC)cc2)CS3)c1 | · | · | 2 | -2 | 0 | ·
COC(=O)[C@]12C[C@H](CC(=O)NCc3cccc4ccccc34)C(=O)N(Cc3ccco3)C1=C[C@H](COCc1ccccc1)O[C@@H]2C | · | · | -5 | -10 | 1 | ·
CCC(C)N(C(=O)Cn1nc(Cc2ccncc2)c2ccccc2c1=O)C(C)CC (stereo not drawn) | · | · | 0 | 8 | 1 | ·
COCCn1c(SCC(=O)Nc2ccccc2OC)nc2c([nH]c3ccccc32)c1=O | 47 | 26* | -3 | 1 | 0 | 1
O=C(CN1CCCCCC1)NCC1CCCO1 (stereo not drawn) | -8 | 0 | -1 | -2 | 0 | 1
COc1ccc(NC(=O)N(CCc2c(C)[nH]c3ccccc23)Cc2cccs2)cc1OC | · | · | -1 | -6 | 1 | ·
O=C(NCc1ccccc1)N1CCN(Cc2nc3ccccc3c(=O)[nH]2)CC1 | · | · | 4 | -3 | 0 | ·
C[C@@H]1C[C@H]2[C@@H](Cc3ccccc3)C(=O)N3[C@H](c4ccccc4)[C@H](C)C[C@H]3[C@@H](Cc3ccccc3)C(=O)N2[C@@H]1c1ccccc1 | · | · | -4 | 0 | 1 | ·
CN(c1ccccc1)c1ccc(/C=C/[N+](=O)[O-])cc1 | -162 | -32 | -4 | -5 | 1 | 75*
O=C(Nc1nccs1)c1cc(-c2ccccc2)nc2ccccc12 | -54 | 0 | -5 | -4 | 1 | 0
CCOc1c2ccc(C(=O)NCCc3ccc(C)cc3)cc2nn1CC | -3 | 0 | -5 | 1 | -8 | 0
CC(NC(=O)[C@H](C)NC(=O)N1CCn2c1nc1ccccc12)c1ccccc1 (stereo partly drawn) | -20 | 24* | 6 | -5 | 1 | 0
CN(C)c1ccc(CC(=O)N2CCCC(c3cc(C(=O)Nc4ccc5c(c4)OCO5)no3)C2)cc1 (stereo not drawn) | · | 33* | -3 | -5 | 0 | ·
SMILES | CRFBP-R2 block | CendR NRP1 mod | DDE Tn6 FP inh | Tn7 DDE FP | proKLK7 act | CRFBP-R2 agonist
COc1ccc(CN2CCSCC2)cc1C | 21 | -7 | 3 | -6 | -1 | 69*
CC(=O)Nc1ccc(Oc2cc(C#N)c(C#N)cc2N2CCCCCC2)cc1 | 28 | 1 | -6 | 2 | -6 | 1
CC1(C)CC(=O)C(=Cc2cn(-c3ccccc3)nc2-c2ccc(Cl)cc2)C(=O)C1 | -41 | -3 | 6 | 1 | 0 | 58*
CCOC(=O)N1CCN(C(=O)C[C@H]2C[C@@]3(C(=O)OC)C(=C[C@H](C(C)C)O[C@@H]3C3CC3)N(Cc3ccc(Cl)cc3Cl)C2=O)CC1 | · | · | -2 | -8 | 1 | ·
COc1ccc(NC(=O)c2cccs2)cc1 | 5 | 15 | 7 | -3 | 0 | -1
O=C(NNC(=S)NC(=O)C12CC3CC(CC(C3)C1)C2)c1ccncc1 | -84 | 0 | 4 | -1 | -1 | 139*
COC(=O)[C@H](CC(C)C)N(Cc1ccccc1)S(=O)(=O)N(Cc1ccccc1)[C@@H](CC(C)C)C(=O)OC | -26 | -13 | -3 | 1 | 0 | 15
O=C(Cc1ccccc1Cl)Nc1ccc(S(=O)(=O)Nc2nccs2)cc1 | 1 | 10 | -4 | -3 | 0 | -1
O=C(OCc1cn(Cc2ccc(C(F)(F)F)cc2)nn1)N1CCCC1 | · | · | 4 | 1 | 0 | ·
COc1cc(NC(=O)c2ccccc2)c(C)cc1NC(=O)CSc1nnc(-c2cnccn2)n1-c1ccc(C)cc1 | · | · | -7 | -6 | 0 | ·
Cc1ccc(C=Nc2ccccc2C(=O)Nc2ccccc2)cc1 | -13 | -8 | -10 | -5 | -21 | -1
Cc1ccc2nc(NCCC(=O)O)nc(-c3ccccc3)c2c1 | 38 | 7 | -6 | 5 | 2 | 146*
O=C(NCCCN1CCOCC1)C1CC(=O)N(CCc2ccccc2)C1 (stereo not drawn) | 8 | 1 | -1 | -2 | -1 | 0
CC(C)C(N)c1csc(NC(=O)Nc2cccc(C(F)(F)F)c2)n1 (stereo not drawn) | · | 24* | -2 | -7 | 0 | ·
Cc1ccc2c(nc3s/c(=C\c4ccc(-c5ccccc5C(=O)O)o4)c(=O)n32)c1C | -77 | 60 | -5 | -2 | 0 | 126*
Cc1ccccc1-c1cnc(C(O)c2ccc(F)c(F)c2)[nH]1 (stereo not drawn) | · | 23* | 3 | 6 | -1 | ·
O=C(c1ccco1)N(Cc1cccc([N+](=O)[O-])c1)c1ccc(Br)cc1 | 82* | 16 | -2 | -4 | 0 | -1
O=C([C@@H]1C[C@H]1c1ccccc1)N1CC[C@H]2[C@H](CCCN2Cc2ccc(F)cc2)C1 | · | · | 6 | 10 | 0 | ·

Screening results from PubChem BioAssay.
